The source made the active and inactive calls. The rule behind the calls is not given here.
Experiments:
HeLa [1] = assay: Cytotoxicity against human HeLa cells 10 uM after 24 hrs by MTS assay; type: cell-based
In short: (§1)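 HeLa cells at ~80% confluence, uninfected, exposed to 1–100 μM PPMO or water (mock) in serum-free DMEM-F-12 (1:1) for 24 h. MTS reagent was added for 4 h and absorbance read at 492 nm. Viability was expressed as percent of water-treated cells (set to 100%), averaged over 12 wells.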

HeLa [2] = assay: Cytotoxicity against human HeLa cells at 10 uM by MTS assay; type: cell-based; in short: as §1
Poliovirus 1 = assay: Antiviral activity against Human poliovirus type 1 infected in Human HeLa cell assessed as inhibition of translation at 10 ug/ml by luciferase reporter gene assay; type: functional, organism-based
In short: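 In-cell translation control: HeLa cells electroporated with 20 μg PV1-Luc replicon RNA were placed in medium with 10 μg/ml puromycin at 37°C in 5% CO2. Luciferase in lysates was read by luminometer at hourly time points after transfection. Two experiments were averaged.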

Vero = assay: Cytotoxicity against African green monkey Vero cells at 10 uM after 24 hrs by MTS assay; type: cell-based; conditions: chlorocebus sabaeus
SK-N-MC = assay: Cytotoxicity against human SK-N-MC cell at 10 uM after 24 hrs by MTS assay; type: cell-based

SMILES | Activity (HeLa [1]) | Activity (HeLa [2]) | Activity (Poliovirus 1) | Activity (Vero) | Activity (SK-N-MC)
Cc1cn([C@H]2CN(P(=O)(OC[C@@H]3CN(P(=O)(OC[C@@H]4CN(P(=O)(OC[C@@H]5CN(P(=O)(OC[C@@H]6CN(P(=O)(OC[C@@H]7CN(P(=O)(OC[C@@H]8CN(P(=O)(OC[C@@H]9CN(P(=O)(OC[C@@H]%10CN(P(=O)(OC[C@@H]%11CN(P(=O)(OC[C@@H]%12CN(P(=O)(OC[C@@H]%13CN(P(=O)(OC[C@@H]%14CN(P(=O)(OC[C@@H]%15CN(P(=O)(OC[C@@H]%16CN(P(=O)(OC[C@@H]%17CN(P(=O)(OC[C@@H]%18CN(P(=O)(OC[C@@H]%19CNC[C@H](n%20cnc%21c(=O)[nH]c(N)nc%21%20)O%19)N(C)C)C[C@H](n%19ccc(N)nc%19=O)O%18)N(C)C)C[C@H](n%18cnc%19c(N)ncnc%19%18)O%17)N(C)C)C[C@H](n%17cc(C)c(=O)[nH]c%17=O)O%16)N(C)C)C[C@H](n%16cc(C)c(=O)[nH]c%16=O)O%15)N(C)C)C[C@H](n%15cnc%16c(=O)[nH]c(N)nc%16%15)O%14)N(C)C)C[C@H](n%14ccc(N)nc%14=O)O%13)N(C)C)C[C@H](n%13cnc%14c(=O)[nH]c(N)nc%14%13)O%12)N(C)C)C[C@H](n%12ccc(N)nc%12=O)O%11)N(C)C)C[C@H](n%11cnc%12c(=O)[nH]c(N)nc%12%11)O%10)N(C)C)C[C@H](n%10cc(C)c(=O)[nH]c%10=O)O9)N(C)C)C[C@H](n9cc(C)c(=O)[nH]c9=O)O8)N(C)C)C[C@H](n8ccc(N)nc8=O)O7)N(C)C)C[C@H](n7cnc8c(N)ncnc87)O6)N(C)C)C[C@H](n6cnc7c(=O)[nH]c(N)nc76)O5)N(C)C)C[C@H](n5cnc6c(=O)[nH]c(N)nc65)O4)N(C)C)C[C@H](n4ccc(N)nc4=O)O3)N(C)C)C[C@@H](COP(=O)(N(C)C)N3C[C@@H](COP(=O)(N(C)C)N4C[C@@H](COP(=O)(N(C)C)N5CCN(C(=O)CCNC(=O)CCCCCNC(=O)[C@H](CCCNC(=N)N)NC(=O)CCCCCNC(=O)[C@H](CCCNC(=N)N)NC(=O)[C@H](CCCNC(=N)N)NC(=O)CCCCCNC(=O)[C@H](CCCNC(=N)N)NC(=O)[C@H](CCCNC(=N)N)NC(=O)CCCCCNC(=O)[C@H](CCCNC(=N)N)NC(=O)[C@H](CCCNC(=N)N)NC(=O)CCCCCNC(=O)[C@@H](N)CCCNC(=N)N)CC5)O[C@@H](n5ccc(N)nc5=O)C4)O[C@@H](n4ccc(N)nc4=O)C3)O2)c(=O)[nH]c1=O (stereo not given in full) | Toxic | Non-toxic | inactive | Non-toxic | Non-toxic
Cc1cn([C@H]2CN(P(=O)(OC[C@@H]3CN(P(=O)(OC[C@@H]4CN(P(=O)(OC[C@@H]5CN(P(=O)(OC[C@@H]6CNC[C@H](n7cnc8c(N)ncnc87)O6)N(C)C)C[C@H](n6cnc7c(N)ncnc76)O5)N(C)C)C[C@H](n5cc(C)c(=O)[nH]c5=O)O4)N(C)C)C[C@H](n4cc(C)c(=O)[nH]c4=O)O3)N(C)C)C[C@@H](COP(=O)(N(C)C)N3C[C@@H](COP(=O)(N(C)C)N4C[C@@H](COP(=O)(N(C)C)N5C[C@@H](COP(=O)(N(C)C)N6C[C@@H](COP(=O)(N(C)C)N7C[C@@H](COP(=O)(N(C)C)N8C[C@@H](COP(=O)(N(C)C)N9C[C@@H](COP(=O)(N(C)C)N%10C[C@@H](COP(=O)(N(C)C)N%11C[C@@H](COP(=O)(N(C)C)N%12C[C@@H](COP(=O)(N(C)C)N%13C[C@@H](COP(=O)(N(C)C)N%14C[C@@H](COP(=O)(N(C)C)N%15C[C@@H](COP(=O)(N(C)C)N%16C[C@@H](COP(=O)(N(C)C)N%17C[C@@H](COP(=O)(N(C)C)N%18C[C@@H](COP(=O)(N(C)C)N%19C[C@@H](COP(=O)(N(C)C)N%20C[C@@H](COP(=O)(N(C)C)N%21C[C@@H](COP(=O)(N(C)C)N%22CCN(C(=O)CCNC(=O)CCCCCNC(=O)[C@H](CCCNC(=N)N)NC(=O)CCCCCNC(=O)[C@H](CCCNC(=N)N)NC(=O)[C@H](CCCNC(=N)N)NC(=O)CCCCCNC(=O)[C@H](CCCNC(=N)N)NC(=O)[C@H](CCCNC(=N)N)NC(=O)CCCCCNC(=O)[C@H](CCCNC(=N)N)NC(=O)[C@H](CCCNC(=N)N)NC(=O)CCCCCNC(=O)[C@@H](N)CCCNC(=N)N)CC%22)O[C@@H](n%22cnc%23c(=O)[nH]c(N)nc%23%22)C%21)O[C@@H](n%21cnc%22c(=O)[nH]c(N)nc%22%21)C%20)O[C@@H](n%20cc(C)c(=O)[nH]c%20=O)C%19)O[C@@H](n%19cnc%20c(N)ncnc%20%19)C%18)O[C@@H](n%18ccc(N)nc%18=O)C%17)O[C@@H](n%17cnc%18c(N)ncnc%18%17)C%16)O[C@@H](n%16cnc%17c(N)ncnc%17%16)C%15)O[C@@H](n%15ccc(N)nc%15=O)C%14)O[C@@H](n%14ccc(N)nc%14=O)C%13)O[C@@H](n%13ccc(N)nc%13=O)C%12)O[C@@H](n%12ccc(N)nc%12=O)C%11)O[C@@H](n%11cc(C)c(=O)[nH]c%11=O)C%10)O[C@@H](n%10cnc%11c(=O)[nH]c(N)nc%11%10)C9)O[C@@H](n9cc(C)c(=O)[nH]c9=O)C8)O[C@@H](n8cnc9c(=O)[nH]c(N)nc98)C7)O[C@@H](n7ccc(N)nc7=O)C6)O[C@@H](n6cc(C)c(=O)[nH]c6=O)C5)O[C@@H](n5cnc6c(=O)[nH]c(N)nc65)C4)O[C@@H](n4cc(C)c(=O)[nH]c4=O)C3)O2)c(=O)[nH]c1=O (stereo not given in full) | Toxic | Non-toxic | inactive | Non-toxic | Non-toxic
Cc1cn([C@H]2CN(P(=O)(OC[C@@H]3CN(P(=O)(OC[C@@H]4CN(P(=O)(OC[C@@H]5CN(P(=O)(OC[C@@H]6CN(P(=O)(OC[C@@H]7CN(P(=O)(OC[C@@H]8CN(P(=O)(OC[C@@H]9CN(P(=O)(OC[C@@H]%10CN(P(=O)(OC[C@@H]%11CN(P(=O)(OC[C@@H]%12CN(P(=O)(OC[C@@H]%13CN(P(=O)(OC[C@@H]%14CN(P(=O)(OC[C@@H]%15CN(P(=O)(OC[C@@H]%16CN(P(=O)(OC[C@@H]%17CN(P(=O)(OC[C@@H]%18CN(P(=O)(OC[C@@H]%19CN(P(=O)(OC[C@@H]%20CN(P(=O)(OC[C@@H]%21CN(P(=O)(OC[C@@H]%22CNC[C@H](n%23cnc%24c(N)ncnc%24%23)O%22)N(C)C)C[C@H](n%22cc(C)c(=O)[nH]c%22=O)O%21)N(C)C)C[C@H](n%21ccc(N)nc%21=O)O%20)N(C)C)C[C@H](n%20cnc%21c(N)ncnc%21%20)O%19)N(C)C)C[C@H](n%19cc(C)c(=O)[nH]c%19=O)O%18)N(C)C)C[C@H](n%18cc(C)c(=O)[nH]c%18=O)O%17)N(C)C)C[C@H](n%17cnc%18c(=O)[nH]c(N)nc%18%17)O%16)N(C)C)C[C@H](n%16cnc%17c(=O)[nH]c(N)nc%17%16)O%15)N(C)C)C[C@H](n%15cnc%16c(=O)[nH]c(N)nc%16%15)O%14)N(C)C)C[C@H](n%14cnc%15c(N)ncnc%15%14)O%13)N(C)C)C[C@H](n%13cc(C)c(=O)[nH]c%13=O)O%12)N(C)C)C[C@H](n%12cnc%13c(=O)[nH]c(N)nc%13%12)O%11)N(C)C)C[C@H](n%11cnc%12c(=O)[nH]c(N)nc%12%11)O%10)N(C)C)C[C@H](n%10cnc%11c(N)ncnc%11%10)O9)N(C)C)C[C@H](n9cnc%10c(=O)[nH]c(N)nc%109)O8)N(C)C)C[C@H](n8cc(C)c(=O)[nH]c8=O)O7)N(C)C)C[C@H](n7ccc(N)nc7=O)O6)N(C)C)C[C@H](n6cnc7c(N)ncnc76)O5)N(C)C)C[C@H](n5cnc6c(=O)[nH]c(N)nc65)O4)N(C)C)C[C@H](n4ccc(N)nc4=O)O3)N(C)C)C[C@@H](COP(=O)(N(C)C)N3CCN(C(=O)CCNC(=O)CCCCCNC(=O)[C@H](CCCNC(=N)N)NC(=O)CCCCCNC(=O)[C@H](CCCNC(=N)N)NC(=O)[C@H](CCCNC(=N)N)NC(=O)CCCCCNC(=O)[C@H](CCCNC(=N)N)NC(=O)[C@H](CCCNC(=N)N)NC(=O)CCCCCNC(=O)[C@H](CCCNC(=N)N)NC(=O)[C@H](CCCNC(=N)N)NC(=O)CCCCCNC(=O)[C@@H](N)CCCNC(=N)N)CC3)O2)c(=O)[nH]c1=O (stereo not given in full) | Toxic | Non-toxic | inactive | Non-toxic | Non-toxic
